{"source": "ChEMBL document CHEMBL3739276", "about": "“Discovery of A-971432, An Orally Bioavailable Selective Sphingosine-1-Phosphate Receptor 5 (S1P5) Agonist for the Potential Treatment of Neurodegenerative Disorders” (J Med Chem, 2015)", "key": {"[1]": {"experiment": "Oral bioavailability in BALB/C mouse plasma at 2 mg/kg", "format": "ADME, organism-based"}, "[2]": {"experiment": "Oral bioavailability in BALB/C mouse brain at 2 mg/kg", "format": "ADME, organism-based"}, "Rattus norvegicus [3]": {"test_system": "Rattus norvegicus", "experiment": "Lymphopenia activity in Sprague-Dawley rat assessed as change in lymphocyte counts at 100 mg/kg, po measured 5 hrs post dose", "format": "ADME, organism-based", "conditions": "in vivo"}, "[4]": {"experiment": "Thiol reactivity by Alarm NMR assay"}, "[5]": {"experiment": "Plasma concentration in C57BL6J mouse at 0.1 mg/kg, po qd administered for 21 days during spontaneous alteration T-maze assay", "format": "ADME, organism-based", "procedure,_shortened": "(§1)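 Male C57BL/6J mice aged 12 months (n = 20), with 2-month-old mice (n = 11) as young controls. Randomized and blinded. Single daily oral doses (10 mL/kg) for 21 days. On day 21, dosed 225 min before a spontaneous-alternation trial in a gray Plexiglas T-maze. Exposure measured in plasma and brain. One-way ANOVA.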"}, "Cytochrome P450 3A4": {"biological_target": "Cytochrome P450 3A4 (Homo sapiens, UniProt P08684)", "sequence (P08684 whole entry)": "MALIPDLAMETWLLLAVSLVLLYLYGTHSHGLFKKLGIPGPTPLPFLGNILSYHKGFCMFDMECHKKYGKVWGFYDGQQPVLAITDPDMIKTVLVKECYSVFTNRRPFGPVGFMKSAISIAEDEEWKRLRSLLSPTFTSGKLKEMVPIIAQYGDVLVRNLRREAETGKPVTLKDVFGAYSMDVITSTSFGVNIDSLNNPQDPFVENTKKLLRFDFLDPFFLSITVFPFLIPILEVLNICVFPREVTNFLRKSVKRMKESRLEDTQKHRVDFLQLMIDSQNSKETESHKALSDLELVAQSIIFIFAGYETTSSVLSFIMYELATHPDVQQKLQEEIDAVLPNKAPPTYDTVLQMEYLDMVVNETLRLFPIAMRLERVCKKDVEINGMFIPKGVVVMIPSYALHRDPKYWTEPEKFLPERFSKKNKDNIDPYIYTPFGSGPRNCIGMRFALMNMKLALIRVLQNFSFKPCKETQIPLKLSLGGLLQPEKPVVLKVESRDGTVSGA", "experiment": "Inhibition of CYP3A4 (unknown origin)", "format": "ADME"}, "[6]": {"biological_target": "T1, Sphingosine 1-phosphate receptor 4 (Homo sapiens) (UniProt O95977)", "T1 sequence (whole entry)": "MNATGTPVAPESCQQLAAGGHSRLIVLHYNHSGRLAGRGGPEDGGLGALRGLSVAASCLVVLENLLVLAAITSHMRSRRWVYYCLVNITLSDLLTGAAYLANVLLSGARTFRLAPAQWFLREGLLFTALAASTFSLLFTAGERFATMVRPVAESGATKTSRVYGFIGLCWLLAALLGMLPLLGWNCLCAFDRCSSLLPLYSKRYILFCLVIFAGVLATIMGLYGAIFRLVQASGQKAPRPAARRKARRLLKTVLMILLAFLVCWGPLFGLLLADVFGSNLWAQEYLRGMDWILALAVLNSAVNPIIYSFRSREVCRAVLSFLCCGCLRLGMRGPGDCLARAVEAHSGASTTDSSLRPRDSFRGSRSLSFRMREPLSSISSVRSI", "experiment": "Displacement of [33P]S1P from S1P4 receptor (unknown origin) expressed in HEK cell membranes after 45 to 60 mins by scintillation counting based RLB method", "conditions": "HEK293", "procedure,_shortened": "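Membranes from transiently transfected HEK cells overexpressing the S1P receptor, 5-10 µg per well, in 50 mM HEPES pH 7.4, 100 mM NaCl, 10 mM MgCl2, 0.1% fatty-acid-free BSA. [33P]S1P at 50 pM; non-specific binding with 1 µM cold S1P. Final DMSO 1 or 0.5%. Incubated 45-60 min at room temperature, then filtered and counted. IC50 from non-linear fit of percent inhibition.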"}, "Rattus norvegicus [7]": {"test_system": "Rattus norvegicus", "experiment": "Cardiotoxicity in Sprague-Dawley rat assessed as decrease in cardiac contractility at 30 mg/kg, iv administered for 30 mins", "format": "toxicity, organism-based, Heart", "design": "scale not given: the % may be the effect or the level left", "conditions": "in vivo, 0.5 h", "procedure,_shortened": "(§2)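 Male Sprague-Dawley rats (327-400 g) under Inactin anaesthesia (100 mg/kg ip), with femoral arterial catheters for arterial pressure and heart rate, and a left-ventricular catheter for dP/dt at 50 mmHg. After a 30 min baseline, three sequential 30 min IV infusions of 3, 10 and 30 mg/kg in 20% DMA/40% PG/40% PEG-400. Treated n=4, vehicle n=5; unpaired t tests; plasma sampled after each infusion.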"}, "Rattus norvegicus [8]": {"test_system": "Rattus norvegicus", "experiment": "Cardiotoxicity in Sprague-Dawley rat assessed as bradycardia at 3 to 30 mg/kg, iv administered for 30 mins", "format": "toxicity, organism-based", "conditions": "in vivo, 0.5 h", "procedure,_shortened": "as §2"}, "Rattus norvegicus [9]": {"test_system": "Rattus norvegicus", "experiment": "Toxicity in male Sprague-Dawley rat assessed as weight loss at 10 to 100 mg/kg, po qd measured on day 14 relative to vehicle treated control", "format": "organism-based", "conditions": "in vivo"}, "[10]": {"experiment": "AUC in Sprague-Dawley rat at 10 mg/kg, po qd measured on day 2 and day 14", "format": "ADME, organism-based", "conditions": "in vivo", "procedure,_shortened": "(§3)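 Sprague-Dawley rats of both sexes dosed orally once daily for 14 days in a tolerability study; exposure AUC measured on day 2 and day 14.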"}, "[11]": {"experiment": "AUC in Sprague-Dawley rat at 100 mg/kg, po qd measured on day 2 and day 14", "format": "ADME, organism-based", "conditions": "in vivo", "procedure,_shortened": "as §3"}, "Mus musculus": {"test_system": "Mus musculus", "experiment": "Reversal of age related cognitive deficits in C57BL6J mouse at 0.1 mg/kg, po qd administered for 21 days measured 225 mins post last dose by spontaneous alteration T-maze assay", "format": "functional", "procedure,_shortened": "as §1"}, "[12]": {"biological_target": "Sodium-dependent dopamine transporter (Homo sapiens) (UniProt Q01959)", "sequence (Q01959 whole entry)": "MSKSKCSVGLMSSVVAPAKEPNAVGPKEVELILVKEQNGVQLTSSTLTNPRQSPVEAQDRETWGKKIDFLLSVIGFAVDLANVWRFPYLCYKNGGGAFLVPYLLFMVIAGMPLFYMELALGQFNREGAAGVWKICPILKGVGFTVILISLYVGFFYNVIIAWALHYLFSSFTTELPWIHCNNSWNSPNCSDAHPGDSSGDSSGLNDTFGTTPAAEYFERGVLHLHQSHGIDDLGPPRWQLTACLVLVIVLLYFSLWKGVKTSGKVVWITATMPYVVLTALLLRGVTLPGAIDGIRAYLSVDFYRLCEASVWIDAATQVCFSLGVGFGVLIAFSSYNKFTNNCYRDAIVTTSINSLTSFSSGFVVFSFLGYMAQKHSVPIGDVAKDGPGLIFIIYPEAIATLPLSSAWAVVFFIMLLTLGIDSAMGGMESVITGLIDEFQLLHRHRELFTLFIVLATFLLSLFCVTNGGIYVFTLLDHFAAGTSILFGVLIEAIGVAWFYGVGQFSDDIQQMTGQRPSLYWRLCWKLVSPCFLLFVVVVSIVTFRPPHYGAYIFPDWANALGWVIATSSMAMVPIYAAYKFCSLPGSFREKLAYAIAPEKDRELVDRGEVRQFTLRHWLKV", "experiment": "Binding affinity to human recombinant dopamine transporter expressed in CHO cells", "format": "cell-based"}, "[13]": {"experiment": "Clearance in BALB/C mouse plasma at 2 mg/kg, iv", "format": "ADME, organism-based"}, "[14]": {"experiment": "Clearance in Sprague-Dawley rat plasma at 1 mg/kg, iv", "format": "ADME, organism-based"}, "[15]": {"experiment": "AUC in Sprague-Dawley rat plasma at 1 mg/kg, iv", "format": "ADME, organism-based"}, "[16]": {"experiment": "AUC in beagle dog plasma at 1 mg/kg, iv", "format": "ADME, organism-based, Canis lupus familiaris"}, "[17]": {"experiment": "AUC in cynomolgus monkey plasma at 1 mg/kg, iv", "format": "ADME, organism-based, Macaca fascicularis"}, "[18]": {"experiment": "Volume of distribution at steady state in Sprague-Dawley rat plasma at 1 mg/kg, iv", "format": "ADME, organism-based", "conditions": "read-out: Vdss"}, "[19]": {"experiment": "Volume of distribution at steady state in beagle dog plasma at 1 mg/kg, iv", "format": "ADME, organism-based, Canis lupus familiaris", "conditions": "read-out: Vdss"}, "[20]": {"experiment": "Half life in cynomolgus monkey plasma at 1 mg/kg, po", "format": "ADME, organism-based, Macaca fascicularis"}, "[21]": {"experiment": "Tmax in Sprague-Dawley rat plasma at 1 mg/kg, po", "format": "ADME, organism-based"}, "[22]": {"experiment": "Cmax in BALB/C mouse brain at 2 mg/kg, po", "format": "ADME, organism-based", "design": "dose 2 mg/kg, route oral"}, "[23]": {"experiment": "Cmax in Sprague-Dawley rat plasma at 1 mg/kg, po", "format": "ADME, organism-based", "design": "dose 1 mg/kg, route oral"}, "[24]": {"experiment": "AUC in BALB/C mouse brain at 2 mg/kg, po", "format": "ADME, organism-based"}}, "note": "The source made the active and inactive calls. The calls are words filed in the database; no cut-off is given here.", "data": [{"smiles": "O=C(O)C1CN(Cc2ccc(OCc3ccc(Cl)c(Cl)c3)cc2)C1", "values": [{"measurement": "bioavailability", "setting": "[1]", "result": 57, "unit": "%"}, {"measurement": "bioavailability", "setting": "[2]", "result": 56, "unit": "%"}, {"measurement": "Activity", "setting": "Rattus norvegicus [3]", "result": "Non-toxic"}, {"measurement": "Activity", "setting": "[4]", "result": "inactive"}, {"measurement": "concentration at 504 h", "setting": "[5]; in vivo", "result": 28.3, "unit": "ng/g"}, {"measurement": "concentration at 504 h", "setting": "[5]; plasma", "result": 41.6, "unit": "ng/mL"}, {"measurement": "INH", "setting": "Cytochrome P450 3A4", "result": "> 20", "unit": "µM"}, {"measurement": "Activity", "setting": "[6]", "result": "inactive"}, {"measurement": "Activity", "setting": "Rattus norvegicus [7]", "result": 10, "unit": "%"}, {"measurement": "Activity", "setting": "Rattus norvegicus [8]", "result": "Non-toxic"}, {"measurement": "Activity", "setting": "Rattus norvegicus [9]", "result": 10, "unit": "%"}, {"measurement": "AUC", "setting": "[10]", "result": 43000, "unit": "ng·h/mL"}, {"measurement": "AUC", "setting": "[11]", "result": 670000, "unit": "ng·h/mL"}, {"measurement": "Activity", "setting": "Mus musculus", "result": "Dose-dependent effect"}, {"measurement": "LED", "setting": "Mus musculus", "result": 0.1, "unit": "mg/kg"}, {"measurement": "Activity", "setting": "[12]", "result": 63, "unit": "%"}, {"measurement": "clearance", "setting": "[13]", "result": 4, "unit": "mL/min/kg"}, {"measurement": "clearance", "setting": "[14]", "result": 2.67, "unit": "mL/min/kg"}, {"measurement": "AUC", "setting": "[15]", "result": 6400, "unit": "ng·h/mL"}, {"measurement": "AUC", "setting": "[16]", "result": 12000, "unit": "ng·h/mL"}, {"measurement": "AUC", "setting": "[17]", "result": 6400, "unit": "ng·h/mL"}, {"measurement": "Vd", "setting": "[18]", "result": 1.3, "unit": "L/kg"}, {"measurement": "Vd", "setting": "[19]", "result": 1.2, "unit": "L/kg"}, {"measurement": "half-life", "setting": "[20]", "result": 6.7, "unit": "h"}, {"measurement": "Tmax", "setting": "[21]", "result": 4.3, "unit": "h"}, {"measurement": "Cmax", "setting": "[22]", "result": 43, "unit": "ng/mL"}, {"measurement": "Cmax", "setting": "[23]", "result": 400, "unit": "ng/mL"}, {"measurement": "AUC", "setting": "[24]", "result": 1600, "unit": "ng·h/mL"}]}]}
